# Screening data (PubChem BioAssay)
# Only some compounds are listed: those with a hit (about 3.4% of all), similar ones and a draw of the others.
# UCH37 inh: inhibitors of human deubiquitinating enzyme UCH37 | Q9Y5K5 | purified proteasome/UCH37, Ub-AMC cleavage fluorescence | inhibition, % (test concentration not listed) | 0.33% of 330,000 active | AID 588478;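 active means mean inhibition over replicate wells above about 20%, limit read from the data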;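 further: 0% = compound-free wells with enzyme and 100% = wells lacking proteasome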
# Target sequence (Q9Y5K5 whole entry, looked up): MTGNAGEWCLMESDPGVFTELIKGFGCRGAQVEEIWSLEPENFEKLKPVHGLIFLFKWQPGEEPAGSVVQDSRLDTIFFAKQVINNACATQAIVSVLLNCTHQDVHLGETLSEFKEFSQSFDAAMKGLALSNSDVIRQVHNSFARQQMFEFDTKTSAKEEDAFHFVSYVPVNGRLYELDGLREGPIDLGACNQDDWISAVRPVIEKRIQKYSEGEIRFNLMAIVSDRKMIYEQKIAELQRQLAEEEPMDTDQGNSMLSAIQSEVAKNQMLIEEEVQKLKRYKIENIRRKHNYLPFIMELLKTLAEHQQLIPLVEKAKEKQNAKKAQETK
#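 assay system = human UCH37 enzyme supplied as purified proteasome complex | amount = proteasome at 0.15 nM in the dispensed enzyme solution | schedule = 30 min compound-proteasome preincubation then 25 min substrate reaction, room temperature | measured by = fluorescence, ex 355 nm, em 460 nm | benchmarks = no-proteasome wells (full inhibition) and compound-free wells (no inhibition)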
# PolyA inh: yeast polyadenylation inhibition; S. cerevisiae SKY197-pL101 polyadenylation reporter, beta-gal luminescence; efflux-impaired pdr1/pdr3 knockout yeast; score 100 = 6 SD above DMSO; AID 1875; activity score, % at 12 µM; 0.02% of 300,000 active;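 active means lowest replicate activity score at least 50, where 100 means six control SD above control mean; inconclusive means lowest score under 50 but half or more replicates reach 50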;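 further: yeast exposed to compound for 9 h at 30 °C; higher score means more reporter readthrough which indicates perturbed polyadenylation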
# APOBEC3G inh: inhibitors of human APOBEC3G DNA deaminase. Q9HC16. inhibition, % at 20 µM. recombinant A3G, ssDNA deamination FAM/TAMRA fluorescence. AID 493012. 0.28% of 330,000 active;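 active means inhibition of at least 40% at 20 µM, with no more than 30% in the related APOBEC3A deaminase screen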;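 further: plate controls were DMSO wells with A3G for no effect and wells lacking A3G enzyme for full effect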
# Target sequence (Q9HC16 whole entry, looked up): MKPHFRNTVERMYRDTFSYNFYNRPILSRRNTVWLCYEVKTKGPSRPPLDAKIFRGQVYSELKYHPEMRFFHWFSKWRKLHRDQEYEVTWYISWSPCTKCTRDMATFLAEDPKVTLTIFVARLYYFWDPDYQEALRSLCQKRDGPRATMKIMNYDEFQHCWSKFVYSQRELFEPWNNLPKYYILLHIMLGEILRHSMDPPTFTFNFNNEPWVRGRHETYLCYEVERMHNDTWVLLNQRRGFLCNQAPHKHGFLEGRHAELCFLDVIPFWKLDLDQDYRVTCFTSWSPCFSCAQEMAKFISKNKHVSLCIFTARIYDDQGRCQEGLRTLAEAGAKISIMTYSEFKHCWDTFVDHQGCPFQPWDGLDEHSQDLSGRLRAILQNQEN
# Arr AP2 block: inhibitors of human beta-arrestin and AP2 interaction | FITC-arrestin peptide / GST-AP2 beads, flow cytometry; AP2 beta2 appendage carries R879A mutation | inhibition, % at 10 µM | 0.31% of 340,000 active | AID 504490;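 active means inhibition above a set limit, near 3 SD of compounds lacking own fluorescence, cut at about 54% in these data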;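 further: plate controls were DMSO wells for no effect and 5 µM unlabelled arrestin peptide for full effect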
#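 Material – AP2 appendage R879A on GSH beads · Buffer or medium – PBS with 0.05% Tween 20 and 0.1% BSA · Probe or stimulus – fluorescein-tagged arrestin peptide at 50 nM final · Incubation – compound with beads 12 min RT, then probe 1 h RT · Detection – high-throughput flow cytometry of beads, ex 488, em 535 nm · Evaluation – percent response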
# AHR activator: activates the human aryl hydrocarbon receptor | P35869 | AHR-responsive luciferase reporter cells, luminescence | activation, % at 5 µM | 2.5% of 320,000 active | AID 2796; in the data active means activation above about 47%;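 further: 0% = vehicle wells and 100% = reference agonist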
# APOBEC3A inh: inhibitors of human APOBEC3A DNA deaminase; 0.41% of 330,000 active; P31941; inhibition, % at 20 µM; recombinant A3A, FAM/TAMRA ssDNA deamination fluorescence; AID 493011;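 active means at least 40% inhibition at 20 µM here, with at most 30% in a related deaminase screen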;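 further: plate controls were A3A with DMSO for no effect and wells lacking A3A enzyme for full effect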
# APOBEC3A confirm: confirmation of human APOBEC3A DNA deaminase inhibitors; shares compounds with APOBEC3A inh; inhibition, % at 20 µM; 63% of 1,400 active; recombinant A3A, ssDNA deaminase UDG fluorescence assay;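 active means inhibition reaching a set limit, 80% of the first screen's cutoff, at 20 µM in any replicate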;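 further: plate controls were DMSO wells with A3A for no effect and wells lacking A3A enzyme for full effect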
# UDG A3A counter: inhibits UDG, flagging false APOBEC3A inhibitors; shares compounds with APOBEC3A inh; UDG counterscreen, FAM/TAMRA uracil oligo fluorescence; inhibition, % at 20 µM; 1,000 tested, under 10 active; AID 504714; call rule not given here
# Numbers without * were called inactive; i = inactive; ? = inconclusive; . = no result given.
SMILES,UCH37 inh,PolyA inh,APOBEC3G inh,Arr AP2 block,AHR activator,APOBEC3A inh,APOBEC3A confirm,UDG A3A counter
COc1ccc(NC(=O)c2oc3ccccc3c2NC(=O)c2ccco2)c(OC)c1,-296,1,-5,3,45,-2,.,.
CCNc1ccc(Br)cc(C(=O)/C=C/c2ccc3c(c2)OCO3)c1=O,4,4,28,25,12,46*,19*,-4
COc1ccc(C(CC(=O)N2CCOCC2)c2c(OC)cc(OC)c3c(-c4ccccc4)cc(=O)oc23)cc1 (stereo unspecified),2,?,11,7,11,60*,48*,-2
Cc1cc(C=Nn2cnnc2)c(C)n1-c1ccc(OCc2ccc(Cl)cc2Cl)cc1,1,.,.,.,.,.,.,.
O=C(Cc1ccccc1[N+](=O)[O-])N1CCOCC1,1,3,-4,30,2,-6,.,.
Cc1cccc(C(=O)Nc2cccc(C(=O)NN=Cc3cccc(C)n3)c2)c1,1,.,.,.,.,.,.,.
COCc1cc(C)nc(OCC(=O)NN=Cc2ccc(O)cc2)c1C#N,4,.,.,.,.,.,.,.
O=C(Nc1ccccn1)C1COc2ccccc2O1 (stereo unspecified),5,14,-9,19,0,-1,.,.
CN(C)C(=O)c1ccc(Nc2nc(-c3cccs3)nc3ccccc23)cc1,-39,-11,-5,-6,17,43*,13,-3
CNC(=O)/C(C#N)=C\c1ccc(CNS(=O)(=O)c2ccc(Cl)cc2)o1,10,-5,11,33,3,71*,77*,-3
Cc1cccc(-c2nc3ccccc3c(=O)n2NC(=O)c2ccc([N+](=O)[O-])c(C)c2)c1,2,-6,-12,10,3,49*,-8,0
CCN1CCN(c2ccc(S(=O)(=O)N3CCCCC3)cc2NC(=O)Cc2ccc(Cl)c(Cl)c2)CC1,-1,8,-11,25,-2,-2,.,.
COc1cc(C=Nn2nnnc2N)ccc1OCC#N,-4,.,.,.,.,.,.,.
CN(C)CCCNc1c2ccccc2nc2ccccc12,-35,-13,21,-1,8,54*,54*,4
O=C(NN=Cc1cccc([N+](=O)[O-])c1)c1cc2c(ccc3ccccc32)o1,2,.,.,.,.,.,.,.
N=c1c(C(=O)NC2CCCC2)cc2c(=O)n3ccccc3nc2n1C1CCCC1,i,3,-8,30,6,0,.,.
Cc1nc2ccc(S(=O)(=O)Nc3cccc(-c4nc5cccnc5s4)c3C)cc2s1,0,-1,1,21,1,1,.,.
O=C(O)Cc1ccc(S(=O)(=O)N2CCCC2)s1,1,.,7,40,0,49*,51*,-2
O=C(N/N=C/c1ccc(-c2ccccc2C(=O)O)o1)c1cccs1,.,5,20,6,6,46*,38*,-3
CCOCCCNC(=O)CCC(=O)NNc1nc2ccccc2c2nc(-c3ccccc3)nn12,1,-10,-5,1,29,-2,.,.
Cc1ccccc1NC(=O)C1c2cccc[n+]2CC(=O)N1c1c(C)cccc1C (stereo unspecified),-1,-4,17,15,8,40*,18,.
COc1cc(NC(=O)COC(=O)CON=C(C)c2ccc3c(c2)OCO3)cc(OC)c1OC,5,.,.,.,.,.,.,.
Cc1cc(C)cc(N(C(=O)c2csnn2)C(C(=O)NC(C)(C)C)c2cccs2)c1 (stereo unspecified),2,8,-4,-7,0,68*,-4,1
O=C(NC1=NCCS1)C1CCN(S(=O)(=O)c2cc([N+](=O)[O-])ccc2Cl)CC1,3,.,12,-5,5,53*,53*,-4
N#C/C(=C\c1ccc(Cl)cc1)c1nc(-c2ccco2)cs1,3,3,14,-5,7,41*,28,.
SMILES,UCH37 inh,PolyA inh,APOBEC3G inh,Arr AP2 block,AHR activator,APOBEC3A inh,APOBEC3A confirm,UDG A3A counter
Cc1ccc(/C=N/Nc2nc(N3CCOCC3)nc(N3CCOCC3)n2)o1,.,24,-3,31,3,53*,33*,2
CCN1CCN(c2ccc(NC(=O)c3ccc4c(c3)OCCO4)cc2C)CC1,6,.,19,-15,.,74*,73*,-1
CC(=O)Nc1ccc(-c2ccccc2)s1,0,-4,17,-30,1,45*,45*,0
CC(=NNC(=O)c1c(Br)cnn1C)c1ccc(NC(=O)c2ccc(F)cc2)cc1,3,.,.,.,.,.,.,.
O=C(NN=Cc1ccc(Cl)cc1Cl)c1ccc2nc[nH]c2c1,4,.,.,.,.,.,.,.
Cc1ccc(-n2[nH]c(C)c(C=NNc3ccc([N+](=O)[O-])cc3[N+](=O)[O-])c2=O)cc1C,6,.,.,.,.,.,.,.
O=C(NN=Cc1ccncc1)c1ccccc1O,6,.,.,.,.,.,.,.
CCOc1cc(C=NNC(=O)C(=O)NCc2ccc3c(c2)OCO3)ccc1OCC(=O)N1CCOCC1,3,.,.,.,.,.,.,.
O=c1c2cc(Cl)ccc2nc(-c2ccc([N+](=O)[O-])cc2)n1O,3,32,1,2,0,1,.,.
COc1ccc(C(CC(=O)N2CCCC(C)C2)c2c(OC)cc(OC)c3c(-c4ccccc4)cc(=O)oc23)cc1 (stereo unspecified),-7,-12,18,-4,0,69*,63*,-1
CC1CC(=NN2C(=O)CSC2=S)CC(C)(C)C1 (stereo unspecified),6,.,.,.,.,.,.,.
S=c1[nH]ncn1/N=C/c1ccccc1,.,4,23,-6,0,-4,.,.
CC1=CC(C)C(CN(CCC[N+](C)(C)C)C(=O)Nc2ccccc2)C(C)C1 (stereo unspecified),0,-8,25,5,1,58*,28*,-2
Cc1ccccc1C(=O)N1CCc2cc(-c3nc(NC(=O)Cc4ccc5c(c4)OCO5)sc3C)ccc21,.,1,-4,-8,1,-3,.,.
Nn1c(SCC(=O)Nc2ccc3c(c2)OCCO3)nnc1C(F)(F)F,-2,-6,17,-12,2,61*,30,.
COc1ccccc1CNC(=O)CC(C)=NNC(=O)Cc1ccc(Cl)cc1,2,.,.,.,.,.,.,.
Cc1n(C)c2cc(Cl)ccc2[n+]1Cc1ccccc1,2,10,26,16,-1,78*,65*,-2
Cc1ccc(CN(C(=O)Cc2cccs2)C(C(=O)NC2CCCC2)c2ccncc2)cc1 (stereo unspecified),1,-6,-3,15,0,-2,.,.
Cc1cc(-c2ccccc2)nc2c(Br)c(C(=O)O)nn12,5,-8,23,5,2,42*,40*,-2
CCC(C)NC(=O)CSc1ccc(S(=O)(=O)N(C)C2CCCCC2)cn1 (stereo unspecified),5,.,-9,9,2,42*,-4,2
Cc1cc(C(=O)NN=Cc2ccc(-c3ccc([N+](=O)[O-])cc3Cl)o2)n[nH]1,13,.,.,.,.,.,.,.
O=C(NN=Cc1ccc(OC(=O)c2cccs2)cc1)c1cccc(F)c1,0,.,.,.,.,.,.,.
CCN1CCN(c2ccc(S(=O)(=O)N3CCCCC3)cc2NC(=O)Cc2ccccc2)CC1,-1,-9,11,-12,0,57*,64*,-2
COC(=O)NN=Cc1cc([N+](=O)[O-])cc(Br)c1O,5,.,.,.,.,.,.,.
Cc1ccc2c(c1)N(C)/C(=C/c1cccc[n+]1C)S2,9,-3,23,-51,16,67*,91*,1
